Most compounds without a hit are left out; they make up all but 2.4% or so of the library.
PREPL inhibitor: PREPL enzyme inhibitors, primary screen, biochemical, fluorescence polarization; Prolyl endopeptidase-like (Homo sapiens), Q4J6C6; recombinant PREPL, fluorescence polarization activity-based probe; inhibition, % at 5.96 µM; actives 0.68% (n = 320,000); in the data active = inhibition above about 43%;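 also: 0% = enzyme with DMSO and 100% = wells lacking enzyme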
TbMetRS inhib: T. brucei MetRS inhibitors, primary screen, biochemical, luminescence. purified T. brucei MetRS, ATP depletion, Kinase-Glo luminescence. inhibition, % at 11.9 µM. actives 0.4% (n = 360,000). AID 624268, 2012;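 active = inhibition above a per-plate cutoff of the control wells' mean inhibition plus 3 SD, cut at about 5.5% in these data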;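 also: 0% = DMSO wells median and 100% = median of wells with control inhibitor compound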
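Material – parasite MetRS enzyme · Medium – HEPES-MgCl2-KCl buffer plus DTT, spermine, BSA, pyrophosphatase · Reagent – ATP, methionine and E. coli bulk tRNA substrates · Times – 15 min enzyme-compound preincubation, 2 h reaction, 10 min detection, 25 °C · Measured by – luminescence of leftover ATP · Evaluation – percent inhibition relative to median high and low control wells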
HNF4A DNA FP: change in binding of human HNF4A to DNA, primary screen, biochemical, fluorescence polarization, FITC-DNA; actives 0.3% (n = 360,000); 1 h; Hepatocyte nuclear factor 4-alpha (Homo sapiens), P41235; activity change, % at 10 µM; in the data active = activity change above about 30%, passing the limit was not always enough
Neddyl block: inhibitors of cullin neddylation, primary screen, biochemical, TR-FRET, uHTS, NAE and Ubc12 | NEDD8-conjugating enzyme Ubc12 (Homo sapiens) + NEDD8-activating enzyme E1 regulatory … | inhibition, % at 25 µM | actives 0.58% (n = 360,000) | AID 651699, 2012; in the data active = inhibition above about 36%
Rpn11 block: Rpn11 (PSMD14) deubiquitinase inhibitors, primary screen, biochemical, fluorescence polarization, uHTS; 26S proteasome non-ATPase regulatory subunit 14 (Homo sapiens), O00487; human 26S proteasome, Ub4-pepOG fluorescence polarization; 20S core pre-blocked with epoxomicin; inhibition, % at 20 µM; actives 0.59% (n = 360,000); AID 588493, 2011;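 active = inhibition at 20 µM, scaled to each plate's controls, above about 33%, limit read from the data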
Target sequence (O00487 whole entry, looked up): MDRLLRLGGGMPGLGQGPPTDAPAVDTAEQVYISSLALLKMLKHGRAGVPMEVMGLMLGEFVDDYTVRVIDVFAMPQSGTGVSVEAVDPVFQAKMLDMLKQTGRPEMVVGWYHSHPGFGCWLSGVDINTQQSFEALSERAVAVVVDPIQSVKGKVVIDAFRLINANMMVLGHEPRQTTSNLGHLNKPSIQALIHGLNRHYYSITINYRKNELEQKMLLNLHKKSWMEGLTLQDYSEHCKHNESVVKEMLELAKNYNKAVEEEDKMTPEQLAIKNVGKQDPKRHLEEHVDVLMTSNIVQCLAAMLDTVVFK
CSN inh: inhibitors of CSN-mediated cullin deneddylation, primary screen, biochemical, fluorescence polarization, uHTS | COP9 signalosome complex subunit 5 (Homo sapiens), Q92905 | Purified CSN, SCF-Nedd8-OG deneddylation | inhibition, % at 12.5 µM | actives 0.38% (n = 360,000);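 active = pattern-corrected inhibition above about 35%, with an unprinted fluorescence ratio check between 0.5 and 1.5, limit read from the data, passing the limit was not always enough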;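 also: 0% = enzyme with substrate and 100% = substrate without enzyme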
Target sequence (Q92905 whole entry, looked up, one chain of several): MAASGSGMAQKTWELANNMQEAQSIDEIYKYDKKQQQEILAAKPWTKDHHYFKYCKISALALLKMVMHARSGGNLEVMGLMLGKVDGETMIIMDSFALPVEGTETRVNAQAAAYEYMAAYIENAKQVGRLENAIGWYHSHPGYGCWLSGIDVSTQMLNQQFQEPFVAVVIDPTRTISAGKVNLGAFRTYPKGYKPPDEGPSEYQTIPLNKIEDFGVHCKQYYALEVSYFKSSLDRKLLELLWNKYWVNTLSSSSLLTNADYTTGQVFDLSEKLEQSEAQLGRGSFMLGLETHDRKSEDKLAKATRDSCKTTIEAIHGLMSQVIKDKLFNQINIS
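Test system: Human Csn5 produced in HEK293T cells | Compound: 12.5 µM single point | Times: 90 min, room temperature | Signal: Fluorescence polarization readout | Read-out basis: % inhibition of substrate cleavage by Csn5 | Controls: no-enzyme wells high, enzyme-with-substrate wells low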
CSN5 deneddyl: Csn5 deneddylation inhibitors, confirmation, biochemical, fluorescence polarization, single concentration, SCF-Nedd8OG substrate; shares compounds with CSN inh; Csn5 deneddylation of SCF-Nedd8OG, 90 min; inhibition, % at 16.6 µM; actives 62% (n = 540); AID 720654, 2013; in the data active = inhibition above about 50%;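 also: 0% = DMSO with enzyme and 100% = no enzyme wells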
MMP2 cntr CSN: MMP-2 protease inhibition counter-screen, confirmation, counter-screen for CSN deneddylation inhibitor project, biochemical, fluorescence, single concentration. recombinant MMP-2, FRET substrate fluorescence, 60 min. inhibition, % at 16.6 µM. actives 33% (n = 540). AID 720655, 2013. shares compounds with CSN inh;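 active = corrected plate-normalized z-score of 5 or more, or -5 or less, or inhibition of 15% or more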;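 also: plate controls were DMSO wells with enzyme for no effect and buffer wells lacking MMP-2 for full effect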
Thrombin counter: blocks bovine thrombin in a CSN deneddylation counter-screen; shares compounds with CSN inh; inhibition, % at 16.6 µM; bovine thrombin cleavage of Ub4-pepOG, fluorescence polarization; actives 49% (n = 540);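 active = inhibition at or above a set limit, with a fluorescence interference ratio between 0.5 and a set maximum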
Numbers without * were called inactive; ! = a repeat was not active.

How did Cc1ccccc1NC(=O)C1CCCN1S(=O)(=O)c1ccccc1C(F)(F)F (stereo unspecified) do in these assays?
PREPL inhibitor: 11; TbMetRS inhib: 0; HNF4A DNA FP: 3; Neddyl block: 9; Rpn11 block: 2; CSN inh: -5

What do the screens show for `COc1ccccc1/C=c1\sc2nc(-c3ccco3)nn2c1=O`?
PREPL inhibitor: -4; TbMetRS inhib: -2; HNF4A DNA FP: -13; Neddyl block: 9; Rpn11 block: 15; CSN inh: 38*; CSN5 deneddyl: 86*; MMP2 cntr CSN: 4; Thrombin counter: 6

Results for N=c1n(CCN2CCOCC2)c2ccccc2n1CC(O)COc1ccccc1 (stereo unspecified) ?
PREPL inhibitor: 30; TbMetRS inhib: 0; HNF4A DNA FP: -1; Neddyl block: 1; Rpn11 block: -5; CSN inh: 9

Results for O=C(CNC(=O)c1cccc(-n2cccc2)c1)Nc1ccccc1Br ?
TbMetRS inhib: 0; HNF4A DNA FP: -10; Neddyl block: 15; Rpn11 block: -4; CSN inh: 0

What do the screens show for `CN(C)S(=O)(=O)c1ccc2c(c1)/C(=C/c1cc3c([nH]1)CCCC3)C(=O)N2`?
PREPL inhibitor: -28; TbMetRS inhib: 0; HNF4A DNA FP: 96; Neddyl block: -34; CSN inh: 54*; CSN5 deneddyl: 75*; MMP2 cntr CSN: -11; Thrombin counter: 37

How did CCc1nc2ccc(C(=O)NCCCn3ccnc3)cn2c1N(CC)CCOC do in these assays?
TbMetRS inhib: 0; HNF4A DNA FP: -1; Neddyl block: 7; Rpn11 block: -10; CSN inh: -4

Results for O=C1/C(=C\c2cc(Br)cc(Br)c2O)SC(=S)N1Cc1ccccc1 ?
PREPL inhibitor: -21; TbMetRS inhib: 0; HNF4A DNA FP: 17; Neddyl block: -1; Rpn11 block: 33; CSN inh: 46*; CSN5 deneddyl: 97*; MMP2 cntr CSN: 7; Thrombin counter: 13

What do the screens show for `O=C1NC(=S)S/C1=C\c1cc(Cl)cc(Cl)c1O`?
TbMetRS inhib: 1; HNF4A DNA FP: 28; Neddyl block: -69; CSN inh: 45*; CSN5 deneddyl: 54*; MMP2 cntr CSN: -3; Thrombin counter: 56*

How did O=C(CSc1ccccc1)Nc1ccc(-c2nc3ccccc3[nH]2)cc1 do in these assays?
PREPL inhibitor: -7; TbMetRS inhib: 3; HNF4A DNA FP: 16; Neddyl block: 15; Rpn11 block: 29; CSN inh: 7

What do the screens show for `Cc1ccc(C2=NOC(=O)/C2=C\C=C\c2ccccc2)cc1`?
TbMetRS inhib: 0; HNF4A DNA FP: 15; Neddyl block: -1; Rpn11 block: 24; CSN inh: 35*; CSN5 deneddyl: 103*; MMP2 cntr CSN: 3; Thrombin counter: 8

How did CCN1/C(=C/c2ccc3cc(C)ccc3[n+]2C)Sc2ccc3sccc3c21 do in these assays?
TbMetRS inhib: -1; HNF4A DNA FP: 180; Neddyl block: -46; Rpn11 block: 108*; CSN inh: 137*; CSN5 deneddyl: -16; MMP2 cntr CSN: 11; Thrombin counter: 67*

What do the screens show for `Clc1ccc(C=Cc2ccccn2)c(Cl)c1`?
TbMetRS inhib: 1; HNF4A DNA FP: 3; Neddyl block: 5; Rpn11 block: 5; CSN inh: -3

How did Cc1cccc(N2CCN(C(=S)Nc3ccc4nc(N5CCN(C)CC5)cc(C)c4c3)CC2)c1C do in these assays?
TbMetRS inhib: 1; HNF4A DNA FP: 59*; Neddyl block: 29; Rpn11 block: 17; CSN inh: 36*; CSN5 deneddyl: 97*; MMP2 cntr CSN: 14; Thrombin counter: -5

Results for Cc1cccc(N=C2NC(=O)/C(=C/C=C/c3ccco3)S2)c1 ?
PREPL inhibitor: 26; TbMetRS inhib: 0; HNF4A DNA FP: 2; Neddyl block: 13; Rpn11 block: 11; CSN inh: 53*; CSN5 deneddyl: 88*; MMP2 cntr CSN: -4; Thrombin counter: 2

Results for N#C/C(=C/c1ccc(N2CCOCC2)o1)c1ccc(Br)cc1 ?
PREPL inhibitor: 25; TbMetRS inhib: 0; HNF4A DNA FP: 112; Neddyl block: -88; CSN inh: 80*; CSN5 deneddyl: active; MMP2 cntr CSN: -37*; Thrombin counter: -51

What do the screens show for `COC(=O)c1ccc2c(c1)C(C)(C)C(/C=C/c1ccc(O)cc1)=[N+]2C`?
PREPL inhibitor: -281; TbMetRS inhib: -1; HNF4A DNA FP: 41*; CSN inh: 48*; CSN5 deneddyl: 62*; MMP2 cntr CSN: -17; Thrombin counter: 35*

How did O=S(=O)(c1c(F)cccc1F)C1CCN(S(=O)(=O)c2ccc3c(c2)OCCO3)CC1 do in these assays?
PREPL inhibitor: 22; TbMetRS inhib: -1; HNF4A DNA FP: -1; Neddyl block: -16; Rpn11 block: -2; CSN inh: -1

How did COc1cccc(C2CC(c3cccs3)=NN2C(=O)c2ccco2)c1O (stereo unspecified) do in these assays?
PREPL inhibitor: -1; TbMetRS inhib: 0; HNF4A DNA FP: 0; Neddyl block: 28; Rpn11 block: 2; CSN inh: -7

How did O=c1oc(/C=C/c2ccc([N+](=O)[O-])s2)nc2ccccc12 do in these assays?
PREPL inhibitor: -6; TbMetRS inhib: -1; HNF4A DNA FP: 9; Neddyl block: 26; Rpn11 block: 81*; CSN inh: 50*; CSN5 deneddyl: 189*; MMP2 cntr CSN: 1; Thrombin counter: 25*
